Legend:
DU-145 = test: Cytotoxicity against human DU145 cells after 48 hrs by SRB assay; assay type: functional, cell-based; conditions: Homo sapiens, DU-145, 48 h; for CC50: read-out: LC50 (the source's name)
Procedure, shortened: (§1)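 Cells grown in RPMI 1640 with 10% FBS and penicillin/streptomycin at 37 °C and 5% CO₂, trypsinized, then seeded at 5 × 10³/well. After 18 h drug-free attachment, samples in DMSO/EtOH/PBS (0.5:0.5:99) were added for 48 h continuous exposure. Cells were fixed with cold TCA (1 h, 4 °C) and stained with SRB (10 min). Tris-solubilized stain read at 490 nm. Triplicate wells, mean ± SD; GI₅₀ derived.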

LNCaP = test: Cytotoxicity against human LNcaP cells after 48 hrs by SRB assay; assay type: functional; conditions: for CC50: read-out: LC50 (the source's name); procedure, shortened: as §1
[1] = Cytotoxicity against human IGROV cells after 48 hrs by SRB assay; assay type: functional; conditions: for CC50: read-out: LC50 (the source's name); procedure, shortened: as §1
[2] = Cytotoxicity against human IGROV-ET cells after 48 hrs by SRB assay; assay type: functional; conditions: for CC50: read-out: LC50 (the source's name); procedure, shortened: as §1
SK-BR-3 = test: Cytotoxicity against human SKBR3 cells after 48 hrs by SRB assay; assay type: functional; conditions: SK-BR-3, 48 h; for GI50: read-out: GI50; for CC50: read-out: LC50 (the source's name); procedure, shortened: as §1
SK-MEL-28 = test: Cytotoxicity against human SK-MEL-28 cells after 48 hrs by SRB assay; assay type: functional, cell-based; conditions: Homo sapiens, SK-MEL-28, 48 h; for CC50: read-out: LC50 (the source's name); procedure, shortened: as §1
A549 = test: Cytotoxicity against human A549 cells after 48 hrs by SRB assay; assay type: functional, cell-based; conditions: Homo sapiens, A549, 48 h; procedure, shortened: as §1
K562 = test: Cytotoxicity against human K562 cells after 48 hrs by SRB assay; assay type: functional; conditions: K562, 48 h; for CC50: read-out: LC50 (the source's name); procedure, shortened: as §1
PANC-1 = test: Cytotoxicity against human PANC1 cells after 48 hrs by SRB assay; assay type: functional; conditions: PANC-1, 48 h; for CC50: read-out: LC50 (the source's name); procedure, shortened: as §1
HT-29 = test: Cytotoxicity against human HT29 cells after 48 hrs by SRB assay; assay type: functional, cell-based; conditions: Homo sapiens, HT-29, 48 h; for CC50: read-out: LC50 (the source's name); procedure, shortened: as §1
LoVo [3] = test: Cytotoxicity against human LoVo cells after 48 hrs by SRB assay; assay type: functional; conditions: for CC50: read-out: LC50 (the source's name)
LoVo [4] = test: Cytotoxicity against human doxorubicin resistant LoVo cells after 48 hrs by SRB assay; assay type: functional; conditions: for CC50: read-out: LC50 (the source's name); procedure, shortened: as §1
HeLa = test: Cytotoxicity against human HeLa cells after 48 hrs by SRB assay; assay type: functional; conditions: for CC50: read-out: LC50 (the source's name); procedure, shortened: as §1
[5] = Cytotoxicity against human HeLa-APL cells after 48 hrs by SRB assay; assay type: functional; procedure, shortened: as §1

SMILES	GI50 (DU-145; read-out: GI50) [nM]	CC50 (DU-145) [nM]	GI50 (LNCaP) [nM]	TGI (LNCaP) [µM]	CC50 (LNCaP) [nM]	GI50 ([1]; read-out: GI50) [nM]	CC50 [1] [nM]	CC50 [2] [nM]	CC50 (SK-BR-3) [µM]	CC50 (SK-MEL-28) [nM]	LC50 (A549) [nM]	CC50 (K562) [nM]	CC50 (PANC-1) [nM]	CC50 (HT-29) [nM]	CC50 (LoVo [3]) [nM]	CC50 (LoVo [4]) [nM]	CC50 (HeLa) [nM]	GI50 [5] [nM]	LC50 (concentration giving 50% net cell kill) [5] [nM]	TGI [5] [nM]	also measured
C/C=C1\NC(=O)[C@H](Cc2ccccc2)NC(=O)[C@@H](C(C)C)NC(=O)[C@@H]([C@H](C)CC)NC(=O)[C@H](NC(=O)[C@H](NC(=O)[C@H](CCCN)NC(=O)[C@H]2CCCN2C(=O)[C@H](NC(=O)[C@@H](NC(=O)[C@@H](NC(=O)[C@@H](CC2CCCCC2)NC(=O)CCCC(C)C)[C@@H](C)O)C(C)C)C(C)C)[C@H](C)CC)[C@H](C)OC(=O)[C@H](C(C)C)NC1=O	1410	1030	2980	3.46	1720	1270	401	373	4.99	1230	1770	2340	2440	2650	2180	247	917	1450	1140	1290	TGI (DU-145): 1200 nM; TGI [1]: 8.32 µM; TGI [2]: 1230 nM; GI50 ([2]; read-out: GI50): 1090 nM; TGI (SK-BR-3): 862 nM; GI50 (SK-BR-3): 789 nM; TGI (SK-MEL-28): 1470 nM; GI50 (SK-MEL-28; read-out: GI50): 1730 nM; TGI (A549): 2180 nM; GI50 (A549; read-out: GI50): 1970 nM; GI50 (K562): 2100 nM; TGI (K562): 3070 nM; GI50 (HT-29): 2010 nM; TGI (HT-29): 2310 nM; GI50 (LoVo [3]): 2090 nM; TGI (LoVo [3]): 2130 nM; GI50 (LoVo [4]): 825 nM; TGI (LoVo [4]): 746 nM; GI50 (HeLa): 1300 nM; TGI (HeLa): 1090 nM
C/C=C1\NC(=O)[C@H](Cc2ccccc2)NC(=O)[C@@H](C(C)C)NC(=O)[C@@H]([C@H](C)CC)NC(=O)[C@H](NC(=O)[C@H](NC(=O)[C@H](CCCN)NC(=O)[C@H]2CCCN2C(=O)[C@H](NC(=O)[C@@H](NC(=O)[C@@H](NC(=O)[C@@H](C(C)C)N(CCCCCC)CCCCCC)[C@@H](C)O)C(C)C)C(C)C)[C@H](C)CC)[C@H](C)OC(=O)[C@H](C(C)C)NC1=O	–	2280	3720	3.3	1480	–	1210	4230	3.53	1660	1160	1900	2270	2030	4060	3780	1050	1810	1220	1580	–
C/C=C1\NC(=O)[C@H](Cc2ccccc2)NC(=O)[C@@H](CCC2CCCCC2)NC(=O)[C@@H](CCC2CCCCC2)NC(=O)[C@H](NC(=O)[C@@H](CCC2CCCCC2)NC(=O)[C@H](CCCN)NC(=O)[C@H]2CCCN2C(=O)[C@H](NC(=O)[C@@H](NC(=O)[C@@H](NC(=O)[C@H](NC(=O)CCCC(C)C)C(C)C)[C@@H](C)O)C(C)C)C(C)C)[C@H](C)OC(=O)[C@H](C(C)C)NC1=O	148	104	304	0.415	633	214	161	55	0.0878	144	222	980	1450	320	264	27.4	586	233	573	3400	GI50 (DU-145): 125 nM; GI50 [1]: 139 nM; GI50 [2]: 227 nM; GI50 ([2]; read-out: GI50): 255 nM; TGI (SK-BR-3): 201 nM; GI50 (SK-BR-3): 249 nM; GI50 (SK-MEL-28): 159 nM; GI50 (SK-MEL-28; read-out: GI50): 174 nM; GI50 (A549): 173 nM; GI50 (A549; read-out: GI50): 161 nM; GI50 (K562): 363 nM; TGI (K562): 630 nM; GI50 (PANC-1): 1320 nM; TGI (PANC-1): 1380 nM; GI50 (HT-29): 359 nM; TGI (HT-29): 339 nM; GI50 (LoVo [3]): 282 nM; TGI (LoVo [3]): 274 nM; GI50 (HeLa): 255 nM; TGI (HeLa): 361 nM

From ChEMBL document CHEMBL1156597, “Structure-activity relationship of kahalalide F synthetic analogues” (J Med Chem, 2008)
